Measurements taken from ChEMBL document CHEMBL4020714, “Design, synthesis, and evaluation of curcumin derivatives as Nrf2 activators and cytoprotectors against oxidative death” (Eur J Med Chem, 2017).
Active and inactive are the calls of the source.

Key:
Type in all cases: cell-based
Homo sapiens = organism: Homo sapiens; test: Induction of ERK phosphorylation in human HepG2 cells at 5 uM after 15 to 120 mins by Western blot analysis
Method in brief: (§1)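 HepG2 cells (2×10^6/well) treated at the indicated concentrations and times. Whole-cell lysates, or nuclear and cytoplasmic fractions, are prepared and quantified by BCA. Samples are run at 40 μg/lane on 12% SDS-PAGE, transferred to nitrocellulose, probed with specific antibodies and HRP secondary (1/5000), and detected by ECL. Where used, LY294002 (15 μM), SP600125 (25 μM) or DTT (400 μM) is added 1 h before compound.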

[1] = target: T1, Nuclear factor erythroid 2-related factor 2 (Homo sapiens) (UniProt Q16236); test: Activation of Nrf2 in human HepG2 cells assessed as increase in GCLC expression level at 5 uM in presence of 15 uM PI3K/Akt inhibitor LY294002 for 1 hr prior to compound treatment by Western blot analysis; method in brief: as §1
T1 sequence (whole entry): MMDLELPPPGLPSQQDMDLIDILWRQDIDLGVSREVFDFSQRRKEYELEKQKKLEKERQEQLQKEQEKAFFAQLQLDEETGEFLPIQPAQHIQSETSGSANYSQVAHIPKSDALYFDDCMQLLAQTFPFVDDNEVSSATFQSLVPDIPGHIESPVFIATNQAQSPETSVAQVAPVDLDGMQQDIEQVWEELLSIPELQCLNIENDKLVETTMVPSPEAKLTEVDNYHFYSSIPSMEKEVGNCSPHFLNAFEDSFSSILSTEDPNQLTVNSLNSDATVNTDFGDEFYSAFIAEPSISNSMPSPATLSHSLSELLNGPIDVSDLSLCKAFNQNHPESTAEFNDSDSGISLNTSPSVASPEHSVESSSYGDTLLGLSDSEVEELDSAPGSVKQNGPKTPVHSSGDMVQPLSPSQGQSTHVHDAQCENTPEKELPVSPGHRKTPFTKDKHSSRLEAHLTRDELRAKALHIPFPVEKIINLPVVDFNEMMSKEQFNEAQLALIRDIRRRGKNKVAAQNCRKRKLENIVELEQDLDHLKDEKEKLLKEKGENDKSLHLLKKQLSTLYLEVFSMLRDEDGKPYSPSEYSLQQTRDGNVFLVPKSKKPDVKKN

[2] = target: T1, Nuclear factor erythroid 2-related factor 2 (Homo sapiens); test: Activation of Nrf2 in human HepG2 cells assessed as cytoprotection against t-BHP-induced oxidative cell death at 5 uM incubated for 24 hrs followed by compound removal with subsequent incubation with 900 uM of t-BHP for 6 hrs in presence of 100 nM copper chelator NEO for 1 hr prior to compound treatment by MTT assay
Method in brief: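 HepG2 cells (5×10^3/well) seeded and grown 24 h in 1640 medium with 10% FBS at 37 °C and 5% CO2. Compound is added for 24 h, then removed, and cells are challenged with 900 μM t-BHP for 6 h at 37 °C. MTT (0.5 mg/mL) is added for 4 h, formazan dissolved in DMSO, and absorbance read at 570 nm. Where used, inhibitors are added 1 h before compound. Mean ± SD of three independent experiments.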

Measured: Activity

CC(C)(C(=O)/C=C/c1ccc(O)c(O)c1)C(=O)/C=C/c1ccc(O)c(O)c1
inactive: all assays above
